From article PMC6500982 (Cancer Science, 2019)

Test: Safety and tolerability
Assay type: in vivo, human
Outline: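 Patients (enrolled January 2015–February 2016) received oral test compound in four cohorts: 160, 320 or 480 mg QD, or 300 mg BID. Dosing continued until progression, unacceptable AEs or consent withdrawal. AEs were graded by CTCAE v4.0, alongside laboratory tests, vital signs and ECGs. The safety population was all patients receiving ≥1 dose.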

CC#CC(=O)N1CC[C@@H](n2c(=O)n(-c3ccc(Oc4ccccc4)cc3)c3c(N)ncnc32)C1 [tirabrutinib]
7 (100.0) n (%): All AEs, Any grade (300 mg BID N = 7)
1 (14.3) n (%): Anemia, Any grade (300 mg BID N = 7) | Anemia, Grade ≥3 (300 mg BID N = 7) | Arthralgia, Any grade (300 mg BID N = 7) | Aspartate aminotransferase increased, Any grade (300 mg BID N = 7) | Constipation, Any grade (300 mg BID N = 7) | Cystitis, Any grade (300 mg BID N = 7) | Dysgeusia, Any grade (300 mg BID N = 7) | Gamma‐glutamyltransferase increased, Any grade (300 mg BID N = 7) | Headache, Any grade (300 mg BID N = 7) | Nasopharyngitis, Any grade (300 mg BID N = 7) | Pharyngitis, Any grade (300 mg BID N = 7) | Rash, Any grade (300 mg BID N = 7)
3 (42.9) n (%): All AEs, Grade ≥3 (300 mg BID N = 7) | Insomnia, Any grade (300 mg BID N = 7)
3 (100.0) n (%): All AEs, Any grade (160 mg QD N = 3) | All AEs, Any grade (320 mg QD N = 3)
2 (28.6) n (%): Diarrhea, Any grade (300 mg BID N = 7) | Nausea, Any grade (300 mg BID N = 7) | Pyrexia, Any grade (300 mg BID N = 7) | Vomiting, Any grade (300 mg BID N = 7)
0 n (%): Anemia, Any grade (160 mg QD N = 3) | Anemia, Grade ≥3 (160 mg QD N = 3) | Arthralgia, Grade ≥3 (160 mg QD N = 3) | Aspartate aminotransferase increased, Any grade (160 mg QD N = 3) | Aspartate aminotransferase increased, Grade ≥3 (160 mg QD N = 3) | Constipation, Any grade (160 mg QD N = 3) | Constipation, Grade ≥3 (160 mg QD N = 3) | Cystitis, Any grade (160 mg QD N = 3) | Cystitis, Grade ≥3 (160 mg QD N = 3) | Diarrhea, Any grade (160 mg QD N = 3) | Diarrhea, Grade ≥3 (160 mg QD N = 3) | Dysgeusia, Any grade (160 mg QD N = 3) | Dysgeusia, Grade ≥3 (160 mg QD N = 3) | Gamma‐glutamyltransferase increased, Any grade (160 mg QD N = 3) | Gamma‐glutamyltransferase increased, Grade ≥3 (160 mg QD N = 3) | Headache, Grade ≥3 (160 mg QD N = 3) | Hypokalemia, Any grade (160 mg QD N = 3) | Hypokalemia, Grade ≥3 (160 mg QD N = 3) | Hypophosphatemia, Any grade (160 mg QD N = 3) | Hypophosphatemia, Grade ≥3 (160 mg QD N = 3) | Insomnia, Any grade (160 mg QD N = 3) | Insomnia, Grade ≥3 (160 mg QD N = 3) | Leukopenia, Any grade (160 mg QD N = 3) | Leukopenia, Grade ≥3 (160 mg QD N = 3) | Lymphopenia, Any grade (160 mg QD N = 3) | Lymphopenia, Grade ≥3 (160 mg QD N = 3) | Malaise, Grade ≥3 (160 mg QD N = 3) | Myalgia, Grade ≥3 (160 mg QD N = 3) | Nasopharyngitis, Grade ≥3 (160 mg QD N = 3) | Nausea, Any grade (160 mg QD N = 3) | Nausea, Grade ≥3 (160 mg QD N = 3) | Pharyngitis, Grade ≥3 (160 mg QD N = 3) | Pyrexia, Any grade (160 mg QD N = 3) | Pyrexia, Grade ≥3 (160 mg QD N = 3) | Rash, Grade ≥3 (160 mg QD N = 3) | Thrombocytopenia, Any grade (160 mg QD N = 3) | Thrombocytopenia, Grade ≥3 (160 mg QD N = 3) | Upper respiratory tract inflammation, Grade ≥3 (160 mg QD N = 3) | Vomiting, Any grade (160 mg QD N = 3) | Vomiting, Grade ≥3 (160 mg QD N = 3) | Arthralgia, Grade ≥3 (300 mg BID N = 7) | Aspartate aminotransferase increased, Grade ≥3 (300 mg BID N = 7) | Constipation, Grade ≥3 (300 mg BID N = 7) | Cystitis, Grade ≥3 (300 mg BID N = 7) | Diarrhea, Grade ≥3 (300 mg BID N = 7) | Dysgeusia, Grade ≥3 (300 mg BID N = 7) | Gamma‐glutamyltransferase increased, Grade ≥3 (300 mg BID N = 7) | Headache, Grade ≥3 (300 mg BID N = 7) | Hypokalemia, Any grade (300 mg BID N = 7) | Hypokalemia, Grade ≥3 (300 mg BID N = 7) | Hypophosphatemia, Any grade (300 mg BID N = 7) | Hypophosphatemia, Grade ≥3 (300 mg BID N = 7) | Insomnia, Grade ≥3 (300 mg BID N = 7) | Leukopenia, Any grade (300 mg BID N = 7) | Leukopenia, Grade ≥3 (300 mg BID N = 7) | Lymphopenia, Any grade (300 mg BID N = 7) | Lymphopenia, Grade ≥3 (300 mg BID N = 7) | Malaise, Any grade (300 mg BID N = 7) | Malaise, Grade ≥3 (300 mg BID N = 7) | Myalgia, Any grade (300 mg BID N = 7) | Myalgia, Grade ≥3 (300 mg BID N = 7) | Nasopharyngitis, Grade ≥3 (300 mg BID N = 7) | Nausea, Grade ≥3 (300 mg BID N = 7) | Neutropenia, Any grade (300 mg BID N = 7) | Neutropenia, Grade ≥3 (300 mg BID N = 7) | Pharyngitis, Grade ≥3 (300 mg BID N = 7) | Pyrexia, Grade ≥3 (300 mg BID N = 7) | Rash, Grade ≥3 (300 mg BID N = 7) | Thrombocytopenia, Any grade (300 mg BID N = 7) | Thrombocytopenia, Grade ≥3 (300 mg BID N = 7) | Upper respiratory tract inflammation, Any grade (300 mg BID N = 7) | Upper respiratory tract inflammation, Grade ≥3 (300 mg BID N = 7) | Vomiting, Grade ≥3 (300 mg BID N = 7) | Anemia, Any grade (320 mg QD N = 3) | Anemia, Grade ≥3 (320 mg QD N = 3) | Arthralgia, Grade ≥3 (320 mg QD N = 3) | Aspartate aminotransferase increased, Any grade (320 mg QD N = 3) | Aspartate aminotransferase increased, Grade ≥3 (320 mg QD N = 3) | Constipation, Grade ≥3 (320 mg QD N = 3) | Cystitis, Grade ≥3 (320 mg QD N = 3) | Diarrhea, Grade ≥3 (320 mg QD N = 3) | Dysgeusia, Any grade (320 mg QD N = 3) | Dysgeusia, Grade ≥3 (320 mg QD N = 3) | Gamma‐glutamyltransferase increased, Grade ≥3 (320 mg QD N = 3) | Headache, Any grade (320 mg QD N = 3) | Headache, Grade ≥3 (320 mg QD N = 3) | Hypokalemia, Any grade (320 mg QD N = 3) | Hypokalemia, Grade ≥3 (320 mg QD N = 3) | Hypophosphatemia, Any grade (320 mg QD N = 3) | Hypophosphatemia, Grade ≥3 (320 mg QD N = 3) | Insomnia, Any grade (320 mg QD N = 3) | Insomnia, Grade ≥3 (320 mg QD N = 3) | Malaise, Any grade (320 mg QD N = 3) | Malaise, Grade ≥3 (320 mg QD N = 3)
1 (33.3) n (%): All AEs, Grade ≥3 (160 mg QD N = 3) | Arthralgia, Any grade (160 mg QD N = 3) | Headache, Any grade (160 mg QD N = 3) | Nasopharyngitis, Any grade (160 mg QD N = 3) | Neutropenia, Any grade (160 mg QD N = 3) | Neutropenia, Grade ≥3 (160 mg QD N = 3) | Pharyngitis, Any grade (160 mg QD N = 3) | Rash, Any grade (160 mg QD N = 3) | Upper respiratory tract inflammation, Any grade (160 mg QD N = 3) | Arthralgia, Any grade (320 mg QD N = 3) | Constipation, Any grade (320 mg QD N = 3) | Cystitis, Any grade (320 mg QD N = 3) | Diarrhea, Any grade (320 mg QD N = 3) | Gamma‐glutamyltransferase increased, Any grade (320 mg QD N = 3) | Lymphopenia, Any grade (320 mg QD N = 3) | Lymphopenia, Grade ≥3 (320 mg QD N = 3)
2 (66.7) n (%): Malaise, Any grade (160 mg QD N = 3) | Myalgia, Any grade (160 mg QD N = 3) | All AEs, Grade ≥3 (320 mg QD N = 3) | Leukopenia, Any grade (320 mg QD N = 3) | Leukopenia, Grade ≥3 (320 mg QD N = 3)
